OX1R antag-1 – blocks the human orexin 1 receptor. inhibition, % at 5 µM. AID 434989. CHO/OX1R cells, Fluo-8 calcium fluorescence, orexin A. O43613. actives 0.43% (n = 330,000);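 active means inhibition above its plate's threshold, mean inhibition of all tested compounds on the plate plus 3 SD, cut at about 37% in these data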
TAAR1 antag – antagonists of human TAAR1 | AID 624466 | inhibition, % at 3 µM | CHO RD-HGA16 TAAR1, Fluo-8 calcium fluorescence, antagonist | Q96RJ0 | actives 1.5% (n = 360,000);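 active means inhibition above a per-plate cutoff, the mean inhibition of test compounds on that plate plus 3 SD, cut at about 49% in these data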
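Test system – hTAAR1-expressing CHO RD-HGA16 cells, Gα16-coupled · Reagent – β-PEA at EC80 concentration, post-compound challenge · Compound dosing – 3 µM, single point · Timing – 140 s kinetic read after compound, 140 s after agonist · Detection – Fluo-8 intracellular calcium dye fluorescence, real-time kinetic reads · Control set – DMSO and EC80 PEA controls · Repeats – n of 1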
CHO parental Ca – counter-screen for OX1R antagonists: effect in parental CHO cells. parental CHO-K1, ATP-induced calcium, Fluo-8 fluorescence. inhibition, % at 5.6 µM. actives 0.63% (n = 330,000). AID 463079;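 active means inhibition above that plate's mean sample inhibition plus 3 SD, cut at about 26% in these data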
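Test system: untransfected parental CHO cell line; also added: ATP stimulus; dosing: 5.6 µM, single dose; signal: calcium-sensitive Fluo-8 fluorescence; measure: percent inhibition of ATP-evoked calcium rise, normalized to controls; benchmarks: low control ATP plus DMSO, high control DMSO only; replication: one well per compound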
OX1R antag-2 – antagonists of human orexin 1 receptor (OX1R). O43613. OX1R-expressing cells, FRET antagonist read-out. inhibition, % at 6.6 µM. actives 1.8% (n = 330,000). AID 485270; in the data active means inhibition mostly above about 38%, no sharp cut-off; inactive means mostly below about 40%
TAAR1 agonist – agonists of human TAAR1. activation, % at 3 µM. Q96RJ0. actives 0.99% (n = 360,000). CHO RD-HGA16 TAAR1, Fluo-8 calcium fluorescence; vehicle wells 0%, saturating PEA agonist 100%;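 active means activation above the mean activation of all test compounds in the run plus 3 SD, cut at about 38% in these data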
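Test system: RD-HGA16 (CHO) cells co-expressing Gα16 and hTAAR1 / Benchmarks: DMSO vehicle as 0%, PEA at EC100 as 100% / Repeats: no replicates (n 1) / Measure: % activation from peak over basal fluorescence ratio, DMSO-to-PEA scaled / Timing: 17-24 h plating, Fluo-8 75 min 37 °C, 30 min RT / Technique: kinetic Fluo-8 calcium fluorescence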
GPR7 antag – antagonists of human GPR7 (neuropeptides B/W receptor 1); P48145; GPR7-expressing cells, fluorescence antagonist assay; inhibition, % at 4.4 µM; actives 1.1% (n = 290,000); AID 1861; in the data active means inhibition above about 16%, passing the limit was not always enough;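 further: cells stimulated with the agonist NPW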
Target sequence (P48145 whole entry, looked up): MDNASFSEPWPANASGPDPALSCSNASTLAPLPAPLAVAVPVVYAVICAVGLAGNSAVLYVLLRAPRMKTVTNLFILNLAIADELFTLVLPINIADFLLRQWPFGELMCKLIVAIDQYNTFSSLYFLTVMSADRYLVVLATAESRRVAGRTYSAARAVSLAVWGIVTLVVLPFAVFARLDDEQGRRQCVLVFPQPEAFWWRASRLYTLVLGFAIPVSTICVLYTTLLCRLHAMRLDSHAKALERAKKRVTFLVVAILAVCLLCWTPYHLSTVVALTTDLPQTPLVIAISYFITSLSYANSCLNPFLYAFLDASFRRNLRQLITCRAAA
Hits are given with their value; n = inactive; x = not tested or not shown. Hits are enriched below; roughly 4.5% of the tested compounds scored in any of these assays.

SMILES	OX1R antag-1	TAAR1 antag	CHO parental Ca	OX1R antag-2	TAAR1 agonist	GPR7 antag
Cc1cc(N/N=C/c2ccc(Cl)cc2)nc(NCc2ccccc2)n1	n	n	n	n	40	n
COc1ccc(C(=O)C(CN2CCOCC2)c2ccccc2)cc1F (centres undefined)	x	n	x	x	n	35.1
COC(=O)CCCC1=CC2=CC(=O)C(C)(OC(=O)c3cccs3)C(=O)C2=CN1CCCOC(C)C (centres undefined)	n	n	n	63	n	x
COc1cccc(CNC(=O)CSc2nc3ccc(C)cc3[nH]2)c1	n	n	n	41.7	n	n
Cc1cccn2c(=O)c3cc(C(=O)NCc4cccnc4)c(=N)n(CC4CCCO4)c3nc12 (centres undefined)	n	n	n	69.6	n	n
O=C1c2ccccc2C(=O)N1Nc1ccc([N+](=O)[O-])cc1[N+](=O)[O-]	n	n	n	68	n	n
COc1ccc(NC(=O)CSc2nnc(-c3cccc(O)c3)o2)cc1	n	n	n	n	40	n
CCN1C(=O)[C@H]2[C@@H](c3ccc(C)cc3)N3C(=O)N(c4cccc(F)c4)C(=O)[C@@]3(Cc3ccc(Cl)cc3)[C@H]2C1=O	n	n	n	56	n	x
Cc1ccc(Nc2cccccc2=O)cc1	n	n	n	n	n	n
COc1ccc2sc(NC(=O)NC(=O)c3c(Cl)cccc3Cl)nc2c1	n	n	n	n	n	20
Cc1ccc(CN2CCN(C(=O)C3CCCO3)CC2)cc1 (centres undefined)	n	n	n	n	n	n
CCOc1ccc(N(CC(=O)Nc2cccc(Cl)c2)S(=O)(=O)c2c(C)noc2C)cc1	n	n	40	n	n	n
C=CCN=C1NC(c2ccccc2C(F)(F)F)C(C(=O)OC)=C(C)N1Cc1cccc(C(F)(F)F)c1 (centres undefined)	x	n	x	x	n	x
OC(COCc1ccccc1)Cn1cnc2ccccc21 (centres undefined)	n	n	n	n	n	n
Cc1cccc(C)c1NC(=S)NC(=O)c1cccc(Cl)c1	x	n	x	x	n	x
O=[N+]([O-])c1ccc(CSc2ccccn2)cc1	n	n	n	n	n	n
O=C(Nc1ccc(Br)cc1)c1cccc(S(=O)(=O)Nc2cnc3ccccc3c2)c1	n	n	42	n	n	n
Cc1ccc(-c2csc(NC(=O)c3cccc(N4C(=O)CCC4=O)c3)n2)o1	n	x	n	n	x	n
COc1ccc(-n2c(C)cc(/C=N/Nc3nc(N4CCOCC4)nc(N4CCOCC4)n3)c2C)cc1	n	50.2	n	n	n	n
CC1CN(S(=O)(=O)c2cc(C(=O)NCc3ccncc3)ccc2Cl)CC(C)O1 (centres undefined)	n	n	n	n	n	x
COc1ccccc1NC(=O)COC(=O)c1c[nH]c2ccccc12	n	49.5	n	n	n	x
CC1(C(=O)Nc2ccc3c(c2)OCCO3)CCN1C(=O)c1ccco1 (centres undefined)	x	n	x	x	n	x
O=[N+]([O-])c1ccc(S(=O)(=O)NCCc2ccncc2)cc1	n	n	n	43	n	n
CCOc1ccccc1NC(=O)N1CCc2ccccc2C1	n	n	n	n	41.3	n
O=C(NNc1ccccc1[N+](=O)[O-])Nc1ccc(F)cc1	n	n	n	n	42	n
SMILES	OX1R antag-1	TAAR1 antag	CHO parental Ca	OX1R antag-2	TAAR1 agonist	GPR7 antag
COc1cc(=O)n(C)c2ccccc12	n	n	n	n	n	n
O=C(Nc1ncccc1Cl)c1cc2ccccc2o1	n	n	n	n	n	n
Cc1ccc(C)c(N2CCN(C(=O)CCc3nc(-c4ccccc4C(F)(F)F)no3)CC2)c1	n	68.3	n	n	n	x
COc1ccccc1-c1c(C(F)(F)F)oc2cc(OC(=O)c3ccc([N+](=O)[O-])cc3)ccc2c1=O	n	n	n	72.5	n	n
COC(=O)C1=C(O)/C(=C/c2cccc(OC)c2O)N=C1C	n	n	n	63	n	n
O=C(NCc1ccccc1)[C@@H]1CCCN1C(=O)[C@H]1CCCN1C(=O)c1ccc(F)c(C(F)(F)F)c1	x	n	x	x	n	x
Cc1cccc(-c2ncc(CN3CCN(CCC(C)C)C(CCO)C3)cn2)c1 (centres undefined)	n	n	n	n	n	19
